Screening results deposited in PubChem by Sanford-Burnham Center for Chemical Genomics.
CHOP UPR activ – apoptotic UPR (CHOP) activation. CHO-CHOP luciferase reporter, luminescence; percent of tunicamycin response over DMSO baseline. activation, % at 10 µM. 0.34% of 330,000 active. AID 449763;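 active means at 10 µM dose, activation of 40% or more, normalized to positive control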;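 further: 100% = tunicamycin at 10 µg/mL and 0% = DMSO alone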
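assay system = CHO CHOP reporter cells | amount = 500 CHO-CHOP cells per well | buffer or medium = F12 with 10% FBS | incubation = 16-18 h cell attachment, then 6 h compound exposure, 37 °C | detection = luminescence read with Steady-Glo | read-out = percent activation relative to tunicamycin control | controls = tunicamycin high control, DMSO low control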
Mdm2 MdmX PPI – human Mdm2/MdmX binding inhibition. SaOS-2 split-luciferase Mdm2/MdmX complementation, luminescence. 3% of 330,000 active. O15151+Q00987. inhibition, % at 8 µM;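 active means inhibition of at least 50% at 8 µM in the primary screen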
Target sequence (O15151 whole entry, looked up): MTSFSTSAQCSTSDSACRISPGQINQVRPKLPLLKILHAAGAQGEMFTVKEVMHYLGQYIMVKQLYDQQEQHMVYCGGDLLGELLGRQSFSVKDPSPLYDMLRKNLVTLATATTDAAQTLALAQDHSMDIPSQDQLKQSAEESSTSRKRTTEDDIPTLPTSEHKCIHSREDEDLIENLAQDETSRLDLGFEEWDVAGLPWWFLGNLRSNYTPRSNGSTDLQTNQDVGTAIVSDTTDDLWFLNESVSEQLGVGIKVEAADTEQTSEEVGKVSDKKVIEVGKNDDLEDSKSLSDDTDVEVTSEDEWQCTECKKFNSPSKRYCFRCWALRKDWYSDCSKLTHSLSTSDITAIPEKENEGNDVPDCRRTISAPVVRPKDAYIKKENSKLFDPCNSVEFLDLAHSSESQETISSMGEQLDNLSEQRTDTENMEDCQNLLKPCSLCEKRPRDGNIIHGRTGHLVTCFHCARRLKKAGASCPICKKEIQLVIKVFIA
Target sequence (Q00987 whole entry, looked up): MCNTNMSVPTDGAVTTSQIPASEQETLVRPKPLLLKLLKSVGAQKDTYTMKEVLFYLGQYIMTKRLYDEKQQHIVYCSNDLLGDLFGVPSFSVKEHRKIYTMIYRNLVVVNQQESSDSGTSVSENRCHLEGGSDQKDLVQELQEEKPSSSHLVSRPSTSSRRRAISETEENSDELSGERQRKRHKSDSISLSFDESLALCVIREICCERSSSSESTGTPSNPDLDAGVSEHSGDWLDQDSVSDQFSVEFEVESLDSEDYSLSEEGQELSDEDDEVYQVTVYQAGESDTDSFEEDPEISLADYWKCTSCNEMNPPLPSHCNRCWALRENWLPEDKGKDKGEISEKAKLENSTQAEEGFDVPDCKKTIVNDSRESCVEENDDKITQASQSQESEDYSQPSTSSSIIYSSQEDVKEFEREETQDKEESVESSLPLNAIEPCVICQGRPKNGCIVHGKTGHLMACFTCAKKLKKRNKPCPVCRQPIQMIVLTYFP
XBP1 UPR activ – activators of adaptive arm of unfolded protein response (XBP1). CHO-XBP1 luciferase reporter, IRE1-XBP1 UPR activation, luminescence; percent of tunicamycin response, DMSO as zero. activation, % at 20 µM. 0.33% of 330,000 active;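 active means versus positive control, 20 µM dose yields 30% or more activation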;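 further: 100% = tunicamycin at 10 µg/mL and 0% = DMSO only wells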
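Assay system: CHO-XBP1 luciferase reporter cells; Schedule: 6 h treatment, 37 °C; Detection: glow luminescence from Steady-Glo reagent; Benchmarks: high control tunicamycin 10 µg/mL final, low control DMSO vehicle only.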
UBC13 inh – human UBC13 polyubiquitination inhibition. 0.47% of 330,000 active. UBC13 polyubiquitin chain formation, TR-FRET. AID 485273. inhibition, % at 20 µM. P61088; in the data active means inhibition above about 45%, passing the limit was not always enough
Apaf1 inhib – human Apaf-1 inhibition; reconstituted apoptosome caspase-3 activity, DEVD-Rh110 fluorescence; 0.71% of 330,000 active; AID 489030; inhibition, % at 20 µM; active means inhibition of at least 40% at 20 µM;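 further: plate controls were DMSO wells for no effect and DEVD-CHO caspase inhibitor wells for full effect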
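Material: cell-free apoptosome with Apaf-1, procaspase-3 and caspase-9; Buffer or medium: Hepes pH 7.5 with detergent and BSA; Reagent: cytochrome c trigger plus (Z-DEVD)2-Rh110 caspase-3 substrate; Times: compound with Apaf-1, dATP, procaspase-3 30 min, then 50 min reaction, room temperature; Technique: Rh110 fluorescence intensity.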
Mdm2 MdmX conf – confirmation of human Mdm2/MdmX interaction inhibitors. shares compounds with Mdm2 MdmX PPI. Mdm2-MdmX binding, luminescent assay. inhibition, % at 8 µM. 55% of 10,000 active; in the data active means inhibition above about 40%
Full FLuc ctr – inhibits full-length luciferase, flagging false Mdm2/MdmX hits; shares compounds with Mdm2 MdmX PPI; SaOS-2 full-length luciferase counterscreen, luminescence; inhibition, % at 8 µM; 77% of 6,200 active; AID 504607;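 active means mean inhibition at 8 µM reaching about 37%, which flags the compound as non-specific, limit read from the data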;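 further: p53-null SaOS-2 cells with luciferase driven by a doxycycline-inducible promoter; compound on cells about two nights before reading with doxycycline added after day one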
Numbers without * were called inactive; . = no result shown; + = active, no number. In the library only some 4.1% were active in any assay of this set; here they are far more common.

SMILES	CHOP UPR activ	Mdm2 MdmX PPI	XBP1 UPR activ	UBC13 inh	Apaf1 inhib	Mdm2 MdmX conf	Full FLuc ctr
Cc1cc(C)c(S(=O)(=O)NCC2CCC(C(=O)NCCCN3CCC(C)CC3)CC2)c(C)c1 (configuration not stated)	0.6	50.6*	0.2	8.8	6.6	5.0	.
COc1cc(/C=C(\C#N)c2nc(-c3cc4ccccc4oc3=O)cs2)ccc1O	1.7	58.1*	3.5	-55.3	17.1	13.0	.
COc1ccccc1NC(=O)Cc1cccc2ccccc12	0.3	22.5	-0.6	-4.9	11.8	.	.
Cc1cc(C)nc(NC(=O)c2c(F)c(F)c(F)c(C(=O)Nc3cc(C)cc(C)n3)c2F)c1	7.6	83.0*	-4.8	2.8	-15.5	65.0*	17.9
CCN(CC)S(=O)(=O)c1cccc(C(=O)N/N=C/c2cc(OC)c(O)c(OC)c2)c1	-0.3	2.6	-0.6	-6.0	6.3	.	.
NC(=O)c1cc(C(=O)c2ccc(Cl)cc2)c[nH]1	1.0	29.4	1.5	-8.9	4.4	.	.
Cc1ccc(C(NC(=O)C(C)C)c2cc([N+](=O)[O-])c3cccnc3c2O)cc1 (configuration not stated)	-1.7	56.9*	1.9	-78.2	20.0	51.4*	44.4*
N#CC1=C(Nc2ccccc2)SC=C(c2ccc(F)cc2)N=C1N1CCOCC1	0.4	-9.5	-0.5	-3.7	-2.2	.	.
CC(NCC(O)COC1CCC(C(C)(C)C)CC1)c1ccccc1 (configuration not stated)	0.6	55.0*	2.2	29.8	8.1	36.0	77.1*
COc1ccc(C2N(c3ccccc3)CCN2c2ccccc2)cc1O	-1.6	-17.4	-1.6	1.0	24.2	.	.
Nc1nc(N)nc(-c2ccc(Cl)c(Cl)c2)n1	2.2	50.4*	-3.2	14.0	1.3	35.2	.
COc1ccc(NC2CCCN(C(=O)C3=NN(C)C(=O)CC3)C2)cc1OC (configuration not stated)	0.4	9.0	-1.0	7.1	-11.5	.	.
Cc1cc(C)cc(OCC(O)CN2CCC(CN3C(=O)c4cccc5cccc(c45)C3=O)CC2)c1 (configuration not stated)	0.4	69.2*	0.1	44.9	32.7	36.5	73.7*
O=C(CN1CCN(S(=O)(=O)c2ccc(Cl)cc2)CC1)NC1CC1	0.6	11.0	-2.1	-9.3	-9.4	.	.
Cc1cnc(NC(=O)CN2CCN(c3ccccn3)CC2)s1	-2.3	67.2*	-3.1	3.5	-3.0	63.3*	63.9*
Cc1cc(C)cc(NC(=O)Cc2ccc(-n3cccc3)cc2)c1	-0.1	5.0	-0.6	3.3	7.8	.	.
Cc1oc(-c2ccccc2)cc1C(=O)NC1CCN(Cc2ccccc2)CC1	-0.6	9.7	1.8	4.0	-3.4	.	.
Cc1ccc(NC(=O)c2ccc3nc(N4CCOCC4)sc3c2)c(Cl)c1	2.7	17.6	0.9	-9.8	12.6	.	.
CCN1/C(=C/C=C/c2oc3ccc(-c4ccccc4)cc3[n+]2CC)Oc2ccc(-c3ccccc3)cc21	-10.2	96.7*	-7.8	-112.4	20.8	91.6*	1.4
CCCN(CC(=O)Nc1ccccc1C)C(=O)CCl	2.0	95.1*	-3.5	15.3	-17.0	97.2*	49.0*
CCCCCCNC(=O)CNC(=S)N(Cc1cccs1)C1CCCCC1	0.5	-3.9	0.5	6.8	31.5	.	.
O=C(Nc1nc(-c2ccccn2)cs1)c1ncc(Cl)c(Cl)c1Cl	-0.3	74.3*	-3.4	-52.6	15.4	34.5	.
Cc1cc(C)n(CCCNC(=O)c2ccc(C)c(S(=O)(=O)N3CCOCC3)c2)n1	1.1	-3.8	-2.2	2.9	-5.0	.	.
Cc1ccc(-c2cc3cccc[n+]3cc2-c2ccc(C)cc2)cc1	-1.7	52.3*	-2.5	4.8	3.7	42.7*	47.5*
Cc1cc(C)c2nc(N3CCC(C(=O)NCCCN4CC(C)CC(C)C4)CC3)sc2c1 (configuration not stated)	4.3	96.8*	5.9	43.2	5.1	76.3*	32.3
SMILES	CHOP UPR activ	Mdm2 MdmX PPI	XBP1 UPR activ	UBC13 inh	Apaf1 inhib	Mdm2 MdmX conf	Full FLuc ctr
CCOc1ccc(/C=N/NC(=S)NC2CC3CC2C2C=CCC32)cc1 (configuration not stated)	0.8	10.9	1.6	5.3	-0.9	.	.
COc1ccc(Cl)cc1NC(=O)c1nnn(CC(=O)Nc2ccc3c(c2)OCO3)c1N	0.8	93.3*	-2.1	-13.0	-10.9	53.2*	16.9
Cc1cc(C)nc(NC(=O)/C=C/c2ccccc2Cl)n1	5.2	-11.2	2.7	-0.5	6.0	.	.
CC1CC(C)CN(S(=O)(=O)c2ccc(C(=O)N(C)Cc3ccccc3)cc2)C1 (configuration not stated)	-1.7	-12.8	-1.0	8.9	11.2	.	.
O=[N+]([O-])c1cc(/C=N/NC(=S)Nc2ccccc2Cl)ccc1Cl	7.5	58.8*	1.0	-1.3	2.2	20.9	.
CCN(Cc1ccccc1)C(=O)c1cc(-c2ccc(OC)c(OC)c2)nc2ccccc12	3.8	32.7	-8.5	16.1	38.7	.	.
O=C(NC(c1ccccc1)c1cc(Cl)c2cccnc2c1O)c1cccnc1 (configuration not stated)	13.4	82.9*	4.4	-20.8	23.8	88.8*	10.3
Cc1ccc(NC(=O)c2cc(N3CCOCC3)nc3ccccc23)cc1	-2.8	54.8*	-1.8	3.0	17.5	33.6	45.5*
CCc1ccc(-c2cc(C)no2)cc1S(=O)(=O)NCCc1ccc(OC)c(OC)c1	0.4	-28.7	-2.4	-4.4	19.8	.	.
CCOc1ccc2nc(N3CCCC(C(=O)NCCCN4CC(C)CC(C)C4)C3)sc2c1 (configuration not stated)	1.4	53.4*	1.7	18.2	19.5	20.8	.
Cn1c(=O)[nH]c(=O)c2c1nc(SCC(N)=O)n2Cc1cccc(Br)c1	-1.4	63.5*	0.0	10.3	-5.4	32.5	.
O=C(c1ccccc1)c1cnc(Nc2ccc(Cl)c(Cl)c2)s1	3.8	70.7*	-0.5	0.2	-5.2	6.3	.
